Test results: ChEMBL document CHEMBL1154475, “1,3,4-Oxadiazole/thiadiazole and 1,2,4-triazole derivatives of biphenyl-4-yloxy acetic acid: synthesis and preliminary evaluation of biological properties” (Eur J Med Chem, 2008)

What was measured:
Rattus norvegicus [1] = test: Antiinflammatory activity in Wistar rat assessed as inhibition of carrageenan-induced paw edema administered orally at equimolar oral dose relative to 10 mg/kg flurbiprofen measured after 3 hrs of carrageenan challenge; type: functional
Procedure, shortened: (§1)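 Adult Wistar rats of either sex, 150–200 g, n=6 per group, fasted 24 h with water allowed. Dosed orally in 0.5% CMC 1 h before 0.1 ml of 1% carrageenan in saline was injected subplantar into the right hind paw. Paw volume was read by plethysmometer at baseline, 3 h and 4 h. % inhibition = (Vc − Vt)/Vc × 100. ANOVA with Dunnett's test.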

Rattus norvegicus [2] = test: Antiinflammatory activity in Wistar rat assessed as inhibition of carrageenan-induced paw edema administered orally at equimolar oral dose relative to 10 mg/kg flurbiprofen measured after 4 hrs of carrageenan challenge; type: functional; procedure, shortened: as §1
Rattus norvegicus [3] = organism: Rattus norvegicus; test: Inhibition of lipid peroxidation in rat assessed as malondialdehyde level per 100 mg of tissue; type: functional, organism-based
Procedure, shortened: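 Gastric mucosa taken from the ulcerogenicity rats was scraped, weighed (100 mg) and homogenized in ice-cold 1.15% KCl. SDS, acetate buffer pH 3.5 and 0.8% TBA were added and the mixture heated at 95 °C for 60 min. It was extracted with n-butanol:pyridine (15:1), centrifuged, and the organic layer read at 532 nm. Results given as nmol MDA/100 mg tissue (ε 1.56 × 10⁵ cm⁻¹ M⁻¹).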

Rattus norvegicus [4] = test: Hepatotoxicity in po dosed Wistar albino rat assessed as serum glutamate oxaloacetate transaminase activity administered at equimolar oral dose relative to 10 mg/kg flurbiprofen after 15 days; type: toxicity, organism-based; design: dose 10 mg/kg, route oral; conditions: in vivo, 360 h
Procedure, shortened: (§2)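 Wistar albino rats of either sex, 150–200 g, n=6 per group, given oral doses in 0.5% w/v CMC once daily for 15 days; controls received vehicle. Retro-orbital blood was clotted 45 min at room temperature and serum separated by centrifugation at 2500 rpm for 15 min for the biochemical assays. ANOVA with Dunnett's test against control.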

Rattus norvegicus [5] = test: Gastrointestinal toxicity in rat assessed as gastric mucosal damage severity index administered at equimolar oral dose relative to 30 mg/kg flurbiprofen; type: organism-based, Gastric mucosa; design: dose 30 mg/kg, route oral; conditions: in vivo
Procedure, shortened: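 Wistar rats, n=6 per group, food withdrawn 24 h before oral dosing in 0.5% CMC, then given normal diet for 17 h before sacrifice. Stomachs were opened along the greater curvature and scored under a magnifier (0.5 redness to 3.0 for >5 ulcers). Severity index = mean treated score minus mean control score.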

Rattus norvegicus [6] = test: Hepatotoxicity in po dosed Wistar albino rat assessed as total albumin content administered at equimolar oral dose relative to 10 mg/kg flurbiprofen after 15 days; type: toxicity, organism-based; design: dose 10 mg/kg, route oral; conditions: in vivo, 360 h; procedure, shortened: as §2
Rattus norvegicus [7] = test: Hepatotoxicity in po dosed Wistar albino rat assessed as serum glutamate pyruvate transaminase activity administered at equimolar oral dose relative to 10 mg/kg flurbiprofen after 15 days; type: toxicity, organism-based; design: dose 10 mg/kg, route oral; conditions: in vivo, 360 h; procedure, shortened: as §2
Mus musculus = test: Analgesic activity in Swiss albino mouse assessed as inhibition of tail withdrawal administered orally at equimolar oral dose relative to 10 mg/kg flurbiprofen after 4 hrs; type: functional
Procedure, shortened: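 Tail immersion in Swiss albino mice of either sex, 25–30 g, n=6 per group, dosed orally as a suspension in 0.5% w/v CMC. The lower 5 cm of the tail was dipped in water held at 55 ± 0.5 °C. Reaction time (s) to tail withdrawal was recorded before dosing and 4 h after, with a 10 s cut-off.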

Rattus norvegicus [8] = test: Hepatotoxicity in po dosed Wistar albino rat assessed as total protein content administered at equimolar oral dose relative to 10 mg/kg flurbiprofen after 15 days; type: toxicity, organism-based; design: dose 10 mg/kg, route oral; conditions: in vivo, 360 h; procedure, shortened: as §2

Structure (SMILES)	inhibition in vivo (Rattus norvegicus [1]) [%]	inhibition in vivo (Rattus norvegicus [2]) [%]	also measured
Fc1ccc(Nc2nnc(COc3ccc(-c4ccccc4)cc3)o2)cc1	52.3	52.3	
c1ccc(-c2ccc(OCc3nnc(-c4ccccc4)o3)cc2)cc1	18.2	18.2	
Cc1ccc(Nc2nnc(COc3ccc(-c4ccccc4)cc3)s2)c(C)c1	56.8	56.8	
Cc1ccc(-n2c(S)nnc2COc2ccc(-c3ccccc3)cc2)c(C)c1	54.5	54.5	
Clc1ccc(-c2nnc(COc3ccc(-c4ccccc4)cc3)o2)c(Cl)c1	56.1	57.6	
Sc1nnc(COc2ccc(-c3ccccc3)cc2)n1-c1ccc(Br)cc1	31.8	31.8	
Clc1ccccc1-c1nnc(COc2ccc(-c3ccccc3)cc2)o1	59.1	63.6	
CCCCn1c(S)nnc1COc1ccc(-c2ccccc2)cc1	75	81.8	Activity (Rattus norvegicus [3]): 5.19 nmol; Activity (Rattus norvegicus [4]): 138 U/ml; UI (Rattus norvegicus [5]): 0.666; Activity (Rattus norvegicus [6]): 0.71 g/dL; Activity (Rattus norvegicus [7]): 22.67 U/ml; inhibition in vivo (Mus musculus): 58.2%; Activity (Rattus norvegicus [8]): 1.82 g/dL
COc1ccc2cc(C(C)c3nnc(COc4ccc(-c5ccccc5)cc4)o3)ccc2c1 (configuration not stated)	25	25	
CC(C)Cc1ccc(C(C)c2nnc(COc3ccc(-c4ccccc4)cc3)o2)cc1 (configuration not stated)	77.3	79.5	Activity (Rattus norvegicus [3]): 5.28 nmol; Activity (Rattus norvegicus [4]): 141.09 U/ml; UI (Rattus norvegicus [5]): 0.75; Activity (Rattus norvegicus [6]): 1.72 g/dL; Activity (Rattus norvegicus [7]): 29.17 U/ml; inhibition in vivo (Mus musculus): 72.8%; Activity (Rattus norvegicus [8]): 1.92 g/dL
CC(C(=O)O)c1ccc(-c2ccccc2)c(F)c1 (configuration not stated) [FLURBIPROFEN]	75	79.5	Activity (Rattus norvegicus [3]): 7.51 nmol; UI (Rattus norvegicus [5]): 1.666; inhibition in vivo (Mus musculus): 69.5%
Cc1ccccc1Nc1nnc(COc2ccc(-c3ccccc3)cc2)s1	25	29.5	
Fc1ccc(-n2c(S)nnc2COc2ccc(-c3ccccc3)cc2)cc1	75	79.5	Activity (Rattus norvegicus [3]): 5.34 nmol; UI (Rattus norvegicus [5]): 0.833; inhibition in vivo (Mus musculus): 30.5%
Clc1ccc(-c2nnc(COc3ccc(-c4ccccc4)cc3)o2)cc1	75	77.3	Activity (Rattus norvegicus [3]): 5.88 nmol; UI (Rattus norvegicus [5]): 1; inhibition in vivo (Mus musculus): 16.9%
Brc1ccc(Nc2nnc(COc3ccc(-c4ccccc4)cc3)s2)cc1	63.6	63.6	
Clc1ccc(Nc2nnc(COc3ccc(-c4ccccc4)cc3)s2)cc1	52.3	54.5	
Cc1ccccc1-n1c(S)nnc1COc1ccc(-c2ccccc2)cc1	56.8	59.1	
Sc1nnc(COc2ccc(-c3ccccc3)cc2)n1-c1ccc(Cl)cc1	15.9	18.2	
Fc1ccc(Nc2nnc(COc3ccc(-c4ccccc4)cc3)s2)cc1	27.3	29.5	
Clc1ccc(OCc2nnc(COc3ccc(-c4ccccc4)cc3)o2)c(Cl)c1	29.5	29.5	
CCCCNc1nnc(COc2ccc(-c3ccccc3)cc2)o1	15.9	15.9	
CCCCNc1nnc(COc2ccc(-c3ccccc3)cc2)s1	27.3	27.3	
